Assay outcomes from PubChem BioAssay.
The list is not random: actives were taken first. Their share in the collection is about 2.1%.
VIM-2 inhibitor: inhibitors of Pseudomonas aeruginosa VIM-2 metallo-beta-lactamase | purified VIM-2, nitrocefin hydrolysis, epi-absorbance fluorescence | inhibition, % at 5.6 µM | actives 0.89% (n = 290,000) | AID 1527;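 active = inhibition above the mean of all tested compounds plus 3 SD, cutoff set per screening run, cut at about 7.5% in these data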;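 also: red hydrolysis product quenches plate fluorescence so inhibitors raise well fluorescence; 0% = enzyme with DMSO and 100% = DMSO without enzyme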
MsrA inh: inhibits bovine methionine sulfoxide reductase A. purified bovine MsrA, absorbance read-out. inhibition, % at 15.5 µM. actives 0.75% (n = 360,000). AID 651718; in the data active = inhibition above about 4.5%;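 also: 0% = vehicle wells with enzyme and 100% = reference inhibitor wells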
MsrA act: activates bovine MsrA enzyme; purified bovine MsrA, absorbance read-out; actives 0.3% (n = 360,000); activation, % at 10.6 µM; in the data active = activation above about 7.5%;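 also: 0% = vehicle and 100% = reference activator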
IMP-1 inh-1: blocks Pseudomonas aeruginosa IMP-1 metallo-beta-lactamase. purified IMP-1, nitrocefin hydrolysis, epi-absorbance fluorescence. inhibition, % at 5.6 µM. actives 0.45% (n = 290,000). AID 1556;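 active = inhibition above the mean plus 3 SD of all compounds in the same screening run, cut at about 4.5% in these data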;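 also: 0% = IMP-1 with DMSO and 100% = DMSO wells lacking enzyme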
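Material – recombinant IMP-1 enzyme, purified · Amount – IMP-1 0.2 nM before substrate addition · Medium – HEPES buffer pH 7.1 with ZnSO4 and Brij 35 · Timing – 25 °C, 15 min preincubation, 25 min reaction · Measured by – plate fluorescence quenching by hydrolysis product, ex 480/em 530 nm · Read-out – percent enzyme inhibition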
PKA-R2B activ: activates the human PKA-R2B holoenzyme complex; PKA-R2B holoenzyme dissociation, Cy5-IP20 fluorescence polarization; R2B truncated from residue 108, S112A mutant; 0% DMSO only, 100% 113 µM cGMP; activation, % at 11.4 µM; actives 0.079% (n = 340,000);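 active = activation above a cutoff set at the mean over all compounds plus 3 SD, cut at about 18% in these data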;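 also: higher means more holoenzyme dissociation and a rise in polarization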
Target sequence (P31323 whole entry, looked up, other chains not shown, the tested form may be a part): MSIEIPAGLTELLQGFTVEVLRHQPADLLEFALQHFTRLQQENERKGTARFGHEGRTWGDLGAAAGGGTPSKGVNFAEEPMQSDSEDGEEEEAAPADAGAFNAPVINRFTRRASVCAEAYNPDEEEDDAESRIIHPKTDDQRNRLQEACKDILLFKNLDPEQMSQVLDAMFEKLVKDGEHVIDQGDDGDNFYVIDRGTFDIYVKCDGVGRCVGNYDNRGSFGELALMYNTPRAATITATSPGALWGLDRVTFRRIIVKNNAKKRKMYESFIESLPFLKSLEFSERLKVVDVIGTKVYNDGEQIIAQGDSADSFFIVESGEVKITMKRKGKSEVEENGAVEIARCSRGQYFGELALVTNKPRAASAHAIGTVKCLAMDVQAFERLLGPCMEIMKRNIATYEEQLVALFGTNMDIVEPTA
PKA-R1A activ: PKA-R1A complex activation; P00514+P68181; PKA-R1A dissociation, Cy5-IP20 fluorescence polarization; scaled: DMSO 0%, 113 µM cGMP 100%; activation, % at 11.4 µM; actives 0.083% (n = 340,000);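 active = percent activation above the mean of all tested compounds plus 3 SD, cut at about 19% in these data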;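 also: higher means more PKAc released from R1A so a rise in polarization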
IMP-1 inh-2: selectivity counter-screen for VIM-2 inhibitors: IMP-1 metallo-beta-lactamase inhibitors; AID 1856; shares compounds with VIM-2 inhibitor; inhibition, % at 5.6 µM; purified IMP-1, nitrocefin hydrolysis, epi-absorbance fluorescence; 1,300 tested, under 10 active; call rule not given here;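 also: 0% = enzyme with vehicle and 100% = vehicle without enzyme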
VIM-2 FRET ctr: inhibits VIM-2 in FRET assay to exclude epi-absorbance artifacts; AID 1857; shares compounds with VIM-2 inhibitor; inhibition, % at 5.6 µM; purified VIM-2, CCF2 FRET substrate hydrolysis; actives 23% (n = 1,300);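 active = inhibition above the mean of all tested compounds plus 3 SD, cut at about 19% in these data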;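 also: 0% = VIM-2 plus DMSO and 100% = no enzyme wells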
TEM-1 inh: selectivity counter-screen for VIM-2 inhibitors: E. coli TEM-1 inhibitors. actives 3% (n = 1,300). Purified TEM-1, nitrocefin hydrolysis, epi-absorbance fluorescence. inhibition, % at 5.6 µM. shares compounds with VIM-2 inhibitor. AID 1866;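 active = inhibition above that campaign's mean inhibition plus 3 SD, cut at about 0.46% in these data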;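 also: 0% = TEM-1 with DMSO and 100% = TEM-1 with 100 µM potassium clavulanate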
VIM-2 inh conf: confirmation of P. aeruginosa VIM-2 metallo-beta-lactamase inhibitors | shares compounds with VIM-2 inhibitor | purified VIM-2, nitrocefin hydrolysis, epi-absorbance | inhibition, % at 5.6 µM | actives 96% (n = 1,300);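 active = inhibition of the VIM-2 beta-lactamase enzyme above about 11% from the earlier first-round screen, limit read from the data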;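 also: 0% = VIM-2 with DMSO and 100% = buffer wells without enzyme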
The depositor's hits bear a star; nt = no result shown.

SMILES | VIM-2 inhibitor | MsrA inh | MsrA act | IMP-1 inh-1 | PKA-R2B activ | PKA-R1A activ | IMP-1 inh-2 | VIM-2 FRET ctr | TEM-1 inh | VIM-2 inh conf
CCCCn1c(-c2cccnc2)n[nH]c1=S | 20.4* | 0.5 | 0.5 | -4.9 | 3.3 | 6.8 | -2.7 | 32.5* | -6.8 | 21.7*
O=C(O)c1ccccc1COc1ccccc1Cl | -0.7 | 0.0 | -3.0 | 0.0 | 2.6 | -4.7 | nt | nt | nt | nt
COc1cccc(C2=CC(c3cccc(OC)c3OC(F)F)n3nnnc3N2)c1 (stereo unspecified) | -3.1 | 3.2 | -0.8 | -2.8 | -2.6 | -7.5 | nt | nt | nt | nt
CC(C)(C)c1ccc2c(c1)OC(C(=O)N/N=C\c1ccc(-c3cccc(C(=O)O)c3)o1)CO2 (stereo unspecified) | -4.5 | 1.4 | -2.0 | -3.0 | -8.1 | -7.8 | nt | nt | nt | nt
CN1CCN(C(=O)c2ccccc2NC(=O)c2sc3ccccc3c2Cl)CC1 | -0.4 | 0.3 | 0.4 | -2.1 | 1.0 | -13.9 | nt | nt | nt | nt
Cc1cc(Cl)n2c(nc3ccccc32)c1C#N | 20.5* | 2.5 | -7.7 | -3.0 | -10.3 | -2.5 | -3.0 | -7.6 | -7.0 | 33.7*
CCCNC(=O)C1(C)CCCN(C(=O)c2sccc2C)C1 (stereo unspecified) | nt | -0.5 | -1.9 | nt | nt | nt | nt | nt | nt | nt
CCOc1cc(C2C(C#N)=C(N)Oc3n[nH]c(C)c32)ccc1OCCN1CCOCC1 (stereo unspecified) | 1.3 | 0.4 | -2.1 | -1.0 | -6.6 | -3.1 | nt | nt | nt | nt
CCCSC1=C(C#N)C(c2ccc(Cl)cc2Cl)CC(=O)N1 (stereo unspecified) | -2.2 | 0.3 | -1.9 | -5.3 | -2.3 | -10.4 | nt | nt | nt | nt
COc1ccc(S(=O)(=O)Nc2ccc3c(c2)C(=O)N([C@H](C)CO)C[C@H](C)[C@@H](CN(C)C(=O)Nc2c(C)noc2C)OCCCC[C@H](C)O3)cc1 | nt | 0.1 | 5.0 | nt | -0.9 | 2.2 | nt | nt | nt | nt
Cc1ccc(C(=O)NC(=S)N2CCCCCC2)cc1 | nt | -0.9 | 0.9 | nt | -5.4 | -10.6 | nt | nt | nt | nt
CN1CCN(c2ccc(C(=O)c3ccc(F)cc3)cc2)CC1 | 24.2* | 2.8 | -3.2 | -1.0 | -1.4 | 7.9 | -2.3 | -2.4 | -6.0 | 39.9*
Clc1ncccc1OCc1ccccc1 | nt | 1.5 | -1.5 | nt | -3.7 | 4.0 | nt | nt | nt | nt
CS(=O)(=O)c1ccc(Cl)c(NC(=O)COC(=O)CCN2C(=O)C3CC=CCC3C2=O)c1 (stereo unspecified) | nt | 0.6 | -2.2 | nt | -0.8 | 4.0 | nt | nt | nt | nt
Nc1ccc(Oc2ccc([N+](=O)[O-])cc2[N+](=O)[O-])cc1 | -2.6 | 0.8 | -12.0 | -2.8 | 0.5 | -3.9 | nt | nt | nt | nt
Cc1ccc(-c2nn3c(C)nnc3c3ccccc23)cc1S(=O)(=O)NC(C)(C)CO | 21.8* | -0.3 | -2.4 | -1.4 | -5.3 | -3.1 | -4.8 | 1.9 | -5.7 | 37.5*
O=C(C1=C(O)C(=O)N(Cc2cccnc2)C1c1ccccn1)c1cccs1 (stereo unspecified) | 16.2* | 2.0 | -11.4 | -3.7 | -3.0 | -9.0 | -3.4 | 40.7* | -4.7 | 32.2*
COc1ccc(C2C(C(=O)c3cccs3)=C(O)C(=O)N2c2nnc(C)s2)cc1OC (stereo unspecified) | 26.9* | nt | -5.0 | 0.6 | -2.3 | 7.6 | 3.4 | -12.0 | 5.5* | 8.8*
CN1CCN(CC(=O)Nc2c(C(=O)C3CC3)oc3ccccc23)CC1 | 21.2* | 1.0 | -5.3 | -4.2 | -2.9 | -2.4 | -1.9 | 3.3 | -7.0 | 35.7*
Cc1ccc(CC(=O)Nc2cccc(C(=O)Nc3c(C)n(C)n(-c4ccccc4)c3=O)c2)cc1C | nt | 0.5 | -1.6 | nt | -10.6 | 4.4 | nt | nt | nt | nt
Cc1cc(C)c(S(=O)(=O)N2CCOC2CNC(=O)C(=O)NCCc2ccc(S(N)(=O)=O)cc2)c(C)c1 (stereo unspecified) | -2.1 | -0.1 | -7.8 | -1.4 | -15.5 | -15.1 | nt | nt | nt | nt
CCN(CC)CCn1nc2c3c(cccc3c1=O)-c1ccccc1-2 | 17.2* | -1.1 | -1.0 | -1.0 | -1.3 | 2.7 | -3.3 | 2.0 | -6.2 | 28.9*
N#C/C(=C(/O)CCl)c1nc2ccccc2[nH]1 | 49.7* | 0.6 | -1.9 | 0.3 | -8.9 | -11.7 | -2.7 | -12.2 | -6.8 | 35.8*
